Measured values from ChEMBL document CHEMBL1155224, “Discovery of new inhibitors of resistant Streptococcus pneumoniae penicillin binding protein (PBP) 2x by structure-based virtual screening” (J Med Chem, 2009).
Substitutions are numbered along the chain they refer to. The source made the active and inactive calls. The rule behind the calls is not given here.

How the values were obtained:
[1] = biological target: T1, Penicillin-binding protein 2X (Streptococcus pneumoniae R6) (UniProt P59676); experiment: Inhibition of penicillin-sensitive Streptococcus pneumoniae R6 PBP2X preincubated for 1 hr before addition of substrate (R)-[2-(benzoylamino)propionylsulfanyl]acetic acid
T1 sequence (whole entry): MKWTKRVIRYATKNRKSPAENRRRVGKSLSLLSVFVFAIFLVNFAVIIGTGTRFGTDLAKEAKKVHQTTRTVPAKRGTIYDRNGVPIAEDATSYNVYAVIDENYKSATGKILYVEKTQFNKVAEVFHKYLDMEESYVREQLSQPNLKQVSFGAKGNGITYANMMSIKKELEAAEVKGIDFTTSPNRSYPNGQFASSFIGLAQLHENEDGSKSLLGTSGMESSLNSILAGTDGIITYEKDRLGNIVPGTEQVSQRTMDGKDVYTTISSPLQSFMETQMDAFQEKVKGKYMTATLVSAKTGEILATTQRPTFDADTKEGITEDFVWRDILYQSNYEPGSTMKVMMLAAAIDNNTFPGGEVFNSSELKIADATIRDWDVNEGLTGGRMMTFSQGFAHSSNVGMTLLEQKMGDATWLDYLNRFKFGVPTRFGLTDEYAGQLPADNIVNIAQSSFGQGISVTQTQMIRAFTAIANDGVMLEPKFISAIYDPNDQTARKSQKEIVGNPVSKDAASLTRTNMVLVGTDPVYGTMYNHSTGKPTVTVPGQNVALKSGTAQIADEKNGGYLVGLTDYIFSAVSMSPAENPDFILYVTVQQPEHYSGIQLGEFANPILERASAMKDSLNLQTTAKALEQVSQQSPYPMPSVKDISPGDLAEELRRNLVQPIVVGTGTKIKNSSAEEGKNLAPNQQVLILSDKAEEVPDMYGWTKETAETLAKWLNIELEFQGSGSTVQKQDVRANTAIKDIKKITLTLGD
Procedure, shortened: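 Compounds taken from 100 mM DMF stocks (1% DMF final) and preincubated with 0.09 μM R6-PBP2x in 10 mM sodium phosphate pH 7.0 with 0.01 mg/mL BSA, 60 min, 25 °C. Spontaneous hydrolysis without enzyme measured. Triplicates. IC50 fitted from residual activity versus decreasing inhibitor concentration, with 0.01% Triton X-100.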

[2] = biological target: T2, Penicillin-binding protein 2x (Streptococcus pneumoniae serotype 4 (strain ATCC BAA-334 / TIGR4)) (UniProt P14677); experiment: Inhibition of penicillin-resistant Streptococcus pneumoniae 5204 PBP2X preincubated for 4 hrs before addition of substrate (R)-[2-(benzoylamino)propionylsulfanyl]acetic acid
T2 sequence (whole entry): T1 sequence (whole entry) with M385T
Procedure, shortened: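 0.6 μM 5204-PBP2x preincubated 4 h at 25 °C with inhibitor in 10 mM sodium phosphate pH 7.0, 70 mM D-alanine, 0.01 mg/mL BSA, 1% DMF, 0.01% Triton X-100. Assays were run in triplicate, and IC50 was fitted from residual activity versus decreasing inhibitor concentrations.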

SMILES | Activity [1] | Activity [2]
CC1(C)S[C@@H]2[C@H](NC(=O)[C@H](N)c3ccccc3)C(=O)N2[C@H]1C(=O)O | Active | Active
CC(=O)C[n+]1ccc(SCC2=C(C(=O)[O-])N3C(=O)[C@@H](NC(=O)/C(=N/OC4CCCC4)c4csc(N)n4)[C@H]3SC2)cc1 | Active | Active
Nc1cc(SCSC2=C(C(=O)O)N3C(=O)[C@@H](NC(=O)/C(=N/O)c4nc(N)sc4Cl)[C@H]3SC2)nc(N)n1 | Active | Active
CCC1C(=O)N2CC1CC(OC)=C2C(=O)O (stereo not given) | Active | Active
NCCSCc1cnccc1SC1=C(C(=O)O)N2C(=O)[C@@H](NC(=O)/C(=N\O)c3nc(N)sc3Cl)[C@H]2SC1 | Active | Active
CC1(C)S[C@@H]2[C@H](NC(=O)[C@H](N)c3ccc(O)cc3)C(=O)N2[C@H]1C(=O)O | Active | Active
CCO/N=C(\C(=O)NC1C(=O)N2C(C(=O)[O-])=CC(/C=C/Sc3cc[n+](C)cc3)SC12)c1nsc(N)n1 (stereo not given) | Active | Active
C[C@@H](O)[C@H]1C(=O)N2C(C(=O)O)=C(SCCNC=N)C[C@H]12 | Active | Active
C[C@H]1COc2c(N3CCN(C)CC3)c(F)cc3c(=O)c(C(=O)O)cn1c23 | Active | Active
C=CC1=C(C(=O)O)N2C(=O)[C@@H](NC(=O)/C(=N\O)c3csc(N)n3)[C@H]2SC1 | Active | Active
Cc1cc(SCC2=C(C(=O)[O-])N3C[C@@H](NC(=O)CSc4c(Cl)cc(/C=C/C(=O)NCC(=O)[O-])cc4Cl)[C@H]3SC2)cc(C)[n+]1CCC[N+]1(C)CCOCC1 | Active | Active
CO/N=C(\C(=O)N[C@@H]1C(=O)N2C(C(=O)O)=C(COC(N)=O)CS[C@H]12)c1ccco1 | Active | Active
CCn1c2ccccc2c2cc(/C=C3\S/C(=N\C(Cc4ccccc4)C(=O)O)N(c4ccccc4)C3=O)ccc21 (stereo not given) | inactive | inactive
C[C@@H](O)[C@H]1C(=O)N2C(C(=O)O)=C(SC3CN(C4=NCCS4)C3)[C@H](C)[C@H]12 | Active | Active
CC(=N)N1CC[C@H](SC2=C(C(=O)O)N3C(=O)[C@H]([C@@H](C)O)[C@H]3C2)C1 | Active | Active
COc1c(N2CCNC(C)C2)c(F)cc2c(=O)c(C(=O)O)cn(C3CC3)c12 (stereo not given) | Active | Active
CC(=O)NC1CON(C2(C(=O)O)CCC(=O)O2)C1=O (stereo not given) | Active | Active
N[C@@H](C(=O)N[C@@H]1C(=O)N2C(C(=O)O)=C(Cl)CC[C@H]12)c1ccccc1 | Active | Active
CO/N=C(\C(=O)N[C@@H]1C(=O)N2C(C(=O)OCOC(=O)C(C)(C)C)=C(/C=C\c3scnc3C)CS[C@H]12)c1csc(N)n1 | Active | Active
C[C@H]1NCc2cc(-c3ccc4c(=O)c(C(=O)O)cn(C5CC5)c4c3OC(F)F)ccc21 | Active | Active
Nc1nc(/C(=N/O)C(=O)N[C@@H]2C(=O)N3C(C(=O)O)=C(/C=C4\CCN([C@@H]5CCNC5)C4=O)CS[C@H]23)ns1 | Active | Active
C[C@@H](NC(=O)c1ccccc1)C(=O)SCC(=O)O | Active | Active
CC/C=C(\C(=O)N[C@@H]1C(=O)N2C(C(=O)O)=C(COC(N)=O)CS[C@H]12)c1csc(N)n1 | Active | Active
O=C(O)c1cc(-c2ccc(/C=C3\S/C(=N\c4ccccc4)N(c4ccccc4)C3=O)o2)ccc1Cl | inactive | inactive
CC(NC(=O)C(C)NC(=O)CCCCCN)C(=O)O (stereo not given) | inactive | inactive
